Test results as given in ChEMBL document CHEMBL1135654, “Antitumor agents. 1. Synthesis, biological evaluation, and molecular modeling of 5H-pyrido[3,2-a]phenoxazin-5-one, a compound with potent antiproliferative activity” (J Med Chem, 2002).
Starred links: 1 amine or outer side, 2 acyl side, 3 side chain; linkers in the order of their positions; H or OH if unused. Positions of bridges follow the written chain, without caps; N, C: chain ends. Non-standard residues stand in square brackets, D forms with d. Residues, ends and D or L forms follow the SMILES beside them. Chains are numbered I, II in the order given. Actinocin(1to9) = Cc1c2oc3c(C)ccc(C(=O)[*:2])c3nc-2c(C(=O)[*:1])c(N)c1=O; NMeV = CN[C@H](C(=O)O)C(C)C; Sar = CNCC(=O)O

Key:
5637 = experiment: Antitumor activity against human bladder carcinoma 5637 cells; type: functional, cell-based
Procedure, shortened: (§1)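 Solid-tumor cells in exponential growth seeded at 5 × 10^4 cells/mL in their own medium with 10% FCS, allowed to adhere 16 h, then serially diluted drug added (DMSO stock 200 µM diluted in medium). MTT viability read 4 days later, 37 °C, 5% CO2. IC50 by linear regression from % of untreated control growth. Three independent determinations.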

HepG2 = experiment: Antitumor activity against human hepatocellular carcinoma HepG2 cells; type: functional, cell-based; procedure, shortened: as §1
DU-145 = experiment: Antitumor activity against human prostate carcinoma DU145 cells; type: functional, cell-based; procedure, shortened: as §1
[1] = test system: Panel leukemia (Carcinoma cell lines); experiment: (§2) Cytotoxicity for lymphoblastoid cell lines; type: functional; settings: Homo sapiens
HT-29 = experiment: Antitumor activity against human colon adenocarcinoma HT-29 cells; type: functional, cell-based; procedure, shortened: as §1
[2] = Compound concentration required to reduce the cell proliferation of Wild type and drug-resistant KB subclones passaged in the presence of etoposide 7 uM by 50%; type: functional; settings: Homo sapiens
Procedure, shortened: (§3)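 Cells seeded at 5 × 10^4 cells/mL, adhered 16 h, exposed to serial drug dilutions; MTT after 4 days. IC50 by linear regression versus untreated controls; mean ± SD of three independent determinations.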

[3] = Compound concentration required to reduce the cell proliferation of Wild type and Drug- resistant human nasopharyngeal carcinoma KB cells by 50%; type: functional, cell-based; procedure, shortened: as §3
MT4 [4] = experiment: Antitumor activity against […] human acute T-lymphoblastic leukemia MT-4 cells; type: functional, cell-based
Procedure, shortened: (§4)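 Leukemia/lymphoma cells in exponential growth resuspended at 1 × 10^5 cells/mL in RPMI 1640 (10% FCS, antibiotics) with serial dilutions of drug (DMSO stock 200 µM diluted in medium). Viability by MTT after 96 h at 37 °C, 5% CO2. Growth expressed as % of untreated controls; IC50 by linear regression. Controls underwent ≥3 rounds of multiplication. Mean of three independent determinations.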

[5] = (§5) Cytotoxicity for Peripheral blood Lymphocytes; type: functional; settings: Homo sapiens
Procedure, shortened: (§6)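 Human PBL from HIV-negative donors, isolated on Ficoll-Hypaque. Resting cells (1 × 10^6/mL) exposed up to 3 days to serial drug dilutions, washed, PHA-stimulated 24 h, diluted to 1 × 10^5/mL with PHA and IL-2, viability read after 6 days at 37 °C. Alternatively, PBL stimulated with PHA (2.5 µg/mL) 24 h, then grown with PHA, IL-2 (50 U/mL) and drug, and viable cells counted at day 6. Mean ± SD, three experiments.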

G-361 = experiment: Antitumor activity against human skin melanoma G-361 cells; type: functional, cell-based; procedure, shortened: as §1
MOLT-4 = experiment: Antitumor activity against human acute T-lymphoblastic leukemia MOLT-4 cells; type: functional, cell-based
HEp-2 [6] = experiment: Antitumor activity against larynx carcinoma Hep-2 cells; type: functional, cell-based; settings: Homo sapiens; procedure, shortened: as §1
MCF7 = experiment: Antitumor activity against human breast adenocarcinoma MCF-7 cells; type: functional, cell-based; procedure, shortened: as §1
CCRF-CEM [7] = experiment: Antitumor activity against human acute T-lymphoblastic leukemia CCRF-CEM cells; type: functional, cell-based; procedure, shortened: as §4
HeLa [8] = experiment: Antitumor activity against cervix carcinoma Hela cells; type: functional, cell-based; settings: Homo sapiens; procedure, shortened: as §1
CRL-7065 cell line = experiment: Antitumor activity against human foreskin fibroblasts CRL7065 cells; type: functional, cell-based; procedure, shortened: as §1
SK-MES-1 = experiment: Antitumor activity against human lung squamous carcinoma SK-MES-1 cells; type: functional, cell-based; procedure, shortened: as §1
MT4 [9] = experiment: Antitumor activity against human CD4+T cells expressing the TAT gene of HTLV-1 MT-4 cells; type: functional, cell-based; procedure, shortened: as §4
C8166 = experiment: Antitumor activity against […] human acute T-lymphoblastic leukemia C8166 cells; type: functional, cell-based; procedure, shortened: as §4
Raji = experiment: Antitumor activity against human Burkitt lym phoma Raji cells; type: functional, cell-based; procedure, shortened: as §4
[10] = Effect on the proliferation Wild -type and Drug- resistant KB subclones passaged uM; type: functional, Homo sapiens; procedure, shortened: as §3
[11] = as §5; type: functional; settings: Homo sapiens; procedure, shortened: as §6; remark: listed apart in the source
[12] = Compound concentration required to reduce the cell proliferation of Wild type and Drug- resistant KB subclones passaged in the presence of doxorubicin 0.09 uM by 50%; type: functional; settings: Homo sapiens; procedure, shortened: as §3
CCRF-SB [13] = experiment: Antitumor activity against human acute B-lymphoblastic leukemia CCRF-SB cells; type: functional, cell-based; procedure, shortened: as §4
SK-MEL-28 = experiment: Antitumor activity against human skin melanoma […] cells; type: functional, cell-based; procedure, shortened: as §1
WIL2-NS [14] = experiment: Anti tumor activity against human splenic B-lympho blastoid Wil2-NS cells; type: functional, cell-based; procedure, shortened: as §4
ACHN = experiment: Antitumor activity against human renal adenocarcinoma ACHN cells; type: functional, cell-based; procedure, shortened: as §1
[15] = Effect on the proliferation wild-type and drug-resistant KB subclones passaged uM; type: functional, Homo sapiens; procedure, shortened: as §3
HEp-2 [16] = experiment: Compound concentration required to reduce the cell proliferation of larynx carcinoma cells by 50%, using MTT method.; type: functional, cell-based; settings: Homo sapiens; procedure, shortened: as §1
HeLa [17] = experiment: Compound concentration required to reduce the cell proliferation of cervix carcinoma Hela cells by 50%, using MTT method.; type: functional, cell-based; settings: Homo sapiens; procedure, shortened: as §1
CCRF-CEM [18] = experiment: Compound concentration required to reduce the cell proliferation of human acute T-lymphoblastic leukemia CCRF-CEM cells by 50%, using MTT method.; type: functional, cell-based; procedure, shortened: as §4
CCRF-SB [19] = experiment: Compound concentration required to reduce the cell proliferation of human acute B-lymphoblastic leukemia CCRF-SB cells by 50%, using MTT method.; type: functional, cell-based; procedure, shortened: as §4
MT4 [20] = experiment: Compound concentration required to reduce the cell proliferation of human CD4+T cells by 50%, using MTT method.; type: functional, cell-based; procedure, shortened: as §4
[21] = Effect on the proliferation Wild -type and Drug- resistant KB subclones passaged in the presence of vincristine 0.02 uM; type: functional, Homo sapiens; procedure, shortened: as §3
IMR-32 = experiment: Antitumor activity against human neuroblastoma IMR32 cells; type: functional, cell-based; procedure, shortened: as §1
Lymphoblastoid cell = experiment: as §2; type: functional; settings: Homo sapiens
WIL2-NS [22] = experiment: Antitumor activity against human splenic B-lympho blastoid Wil2-NS cells; type: functional, cell-based; procedure, shortened: as §4
MT4 [23] = experiment: Compound concentration required to reduce the cell proliferation of human CD4+T cells by 50%, using MTT method; type: functional, cell-based; procedure, shortened: as §4
HeLa [24] = experiment: Compound concentration required to reduce the cell proliferation of cervix carcinoma Hela cells by 50%, using MTT method; type: functional, cell-based; settings: Homo sapiens; procedure, shortened: as §1
HEp-2 [25] = experiment: Compound concentration required to reduce the cell proliferation of larynx carcinoma cells by 50%, using MTT method; type: functional, cell-based; settings: Homo sapiens; procedure, shortened: as §1
CCRF-SB [26] = experiment: Compound concentration required to reduce the cell proliferation of human acute B-lymphoblastic leukemia CCRF-SB cells by 50%, using MTT method; type: functional, cell-based; procedure, shortened: as §4
CCRF-CEM [27] = experiment: Compound concentration required to reduce the cell proliferation of human acute T-lymphoblastic leukemia CCRF-CEM cells by 50%, using MTT method; type: functional, cell-based; procedure, shortened: as §4

Structure (SMILES)	IC50 5637 [µM]	IC50 (HepG2) [µM]	IC50 (DU-145) [µM]	IC50 (HT-29) [µM]	IC50 [2] [µM]	IC50 [3] [µM]	IC50 (MT4 [4]) [µM]	CC50 [5] [µM]	IC50 (G-361) [µM]	IC50 (HEp-2 [6]) [µM]	IC50 (CCRF-CEM [7]) [µM]	IC50 (CRL-7065 cell line) [µM]	IC50 (SK-MES-1) [µM]	IC50 (MT4 [9]) [µM]	IC50 (C8166) [µM]	IC50 (Raji) [µM]	IC50 [12] [µM]	IC50 (CCRF-SB [13]) [µM]	IC50 (SK-MEL-28) [µM]	IC50 (ACHN) [µM]	other results
Cc1c2oc3c(C)ccc(C(=O)N[C@@H]4C(=O)N[C@H](C(C)C)C(=O)N5CCC[C@H]5C(=O)N(C)CC(=O)N(C)[C@@H](C(C)C)C(=O)O[C@@H]4C)c3nc-2c(C(=O)N[C@@H]2C(=O)N[C@H](C(C)C)C(=O)N3CCC[C@H]3C(=O)N(C)CC(=O)N(C)[C@@H](C(C)C)C(=O)O[C@@H]2C)c(N)c1=O [DACTINOMYCIN] (I: T[dV]P[Sar][NMeV] / II: T[dV]P[Sar][NMeV]; ester I:1-I:C, II:1-II:C; linker I:N-II:N via Actinocin(1to9))	0.003	0.01	0.008	0.006	0.2	0.005	0.001	0.005	0.001	0.004	0.001	0.007	0.004	0.001	0.0008	0.002	0.2	0.002	0.002	0.005	CC50 [1]: 0.003 µM; IC50 (MOLT-4): 0.001 µM; IC50 (MCF7): 0.006 µM; IC50 (HeLa [8]): 0.008 µM; IC50 [10]: 0.05 µM; CC50 [11]: 0.002 µM; IC50 (WIL2-NS [14]): 0.003 µM
COc1cc([C@@H]2c3cc4c(cc3[C@@H](O[C@@H]3O[C@@H]5CO[C@@H](C)O[C@H]5[C@H](O)[C@H]3O)[C@H]3COC(=O)[C@H]23)OCO4)cc(OC)c1O [ETOPOSIDE]					> 20	0.6											> 20				IC50 [15]: 6.2 µM
CC(=O)Nc1cc2nc3ccccc3oc-2cc1=O																					IC50 (HEp-2 [16]): 1.4 µM; IC50 (HeLa [17]): 8.2 µM; IC50 (CCRF-CEM [18]): > 50 µM; IC50 (CCRF-SB [19]): 3.6 µM; IC50 (MT4 [20]): 9.5 µM
O=c1ccc2nc3ccccc3oc-2c1																					IC50 (HEp-2 [16]): 14.2 µM; IC50 (HeLa [17]): 13 µM; IC50 (CCRF-CEM [18]): 19 µM; IC50 (CCRF-SB [19]): 9 µM; IC50 (MT4 [20]): 11 µM
CC(=O)c1c2nc3c(C(C)=O)cccc3oc-2cc(=O)c1N																					IC50 (HEp-2 [16]): 1.5 µM; IC50 (HeLa [17]): 2 µM; IC50 (CCRF-CEM [18]): 0.9 µM; IC50 (CCRF-SB [19]): 0.5 µM; IC50 (MT4 [20]): 1.8 µM
O=c1cc2oc3ccccc3nc-2c2cccnc12	0.01	0.05	0.04	0.25	0.02	0.1	0.01	0.03	0.01	0.04	0.01	0.5	0.04	0.01	0.1	0.04	0.04	0.009	0.21	0.01	CC50 [1]: 0.04 µM; IC50 (MOLT-4): 0.04 µM; IC50 (MCF7): 0.23 µM; IC50 (HeLa [8]): 0.2 µM; IC50 [21]: 0.06 µM; IC50 (IMR-32): 0.01 µM; CC50 [11]: 5 µM; IC50 (WIL2-NS [14]): 0.05 µM
COc1cccc2c1C(=O)c1c(O)c3c(c(O)c1C2=O)C[C@@](O)(C(=O)CO)C[C@@H]3O[C@H]1C[C@H](N)[C@H](O)[C@H](C)O1 [DOXORUBICIN]		0.12	0.03	0.15	2.8	0.06	0.01	0.04	0.09	0.04	0.02	0.5	0.03	0.01	0.02	0.03	1.8	0.03	0.06	0.04	CC50 (Lymphoblastoid cell): 0.02 µM; IC50 [10]: 0.4 µM; CC50 [11]: 0.09 µM
O=c1cc2sc3ccccc3nc-2c2cccnc12	0.15	0.11	0.61	10			0.08		0.22	0.1	0.07	0.81	0.8	0.08	0.41	0.03		0.08	0.81	1.92	IC50 (WIL2-NS [22]): 0.15 µM; IC50 (MOLT-4): 0.14 µM; IC50 (MCF7): 0.65 µM; IC50 (HeLa [8]): 0.6 µM; IC50 (IMR-32): 0.53 µM
Nc1cc2nc3ccccc3oc-2cc1=O																					IC50 (MT4 [23]): 1.2 µM; IC50 (HeLa [24]): 2.7 µM; IC50 (HEp-2 [25]): 1.8 µM; IC50 (CCRF-SB [26]): 1 µM; IC50 (CCRF-CEM [27]): 2 µM
CC[C@]1(O)C[C@H]2CN(CCc3c([nH]c4ccccc34)[C@@](C(=O)OC)(c3cc4c(cc3OC)N(C=O)[C@H]3[C@@](O)(C(=O)OC)[C@H](OC(C)=O)[C@]5(CC)C=CCN6CC[C@]43[C@@H]65)C2)C1 [VINCRISTINE]					0.05	0.006											0.7				IC50 [21]: 0.2 µM
